Hsp70 activator – Hsp70 transcriptional activation, primary screen; AID 1203; HeLa Hsp70 promoter luciferase reporter, luminescence; scaled: vehicle 0, proteasome-inhibitor control 100%; 0.04% of 200,000 active; activation, % at 10 µM;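 active = activation above the mean across all tested compounds plus 3 SD, cutoff set per campaign, cut at about 5.5% in these data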
HSF1 activator – increases HSF-1 driven luciferase reporter signal; NIH3T3-HGL HSF-1 luciferase reporter, MG132, 8 h; 100% = twice DMSO control signal; activation, % at 9 µM; 1.7% of 300,000 active; AID 504408;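 active = mean replicate activation of at least 50% with a set share of replicates each reaching 50%; inconclusive = only one of those two conditions met; inactive = mean below 50% and too few replicates reaching it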
TbHK1 inh – T. brucei hexokinase 1 inhibition; recombinant TbHK1, G6PDH-coupled NADH A340; inhibition, % at 10 µM; 0.11% of 220,000 active; AID 1430;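 active = inhibition of 50% or more in the single-dose primary screen; inactive = inhibition below 50%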
HSF1 inh – HSF1 inhibition. NIH3T3-HGL HSE-luciferase, MG132-induced, luminescence 8 h; hits give low values. AID 2098. 0.77% of 300,000 active. activity change, negative = inhibition, % at 7.5 µM (by protocol);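 active = more than half of replicate wells show activity change below -50%, luminescence cut by over half; inconclusive = some wells, but at most half, below -50%; inactive = no replicate well below -50%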;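 also: luciferase reports HSF-1 transcriptional activity via heat shock element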
HSP90 refold inh – blocks HSP90-mediated luciferase refolding in reticulocyte lysate; inhibition, % at 5.6 µM; Rabbit reticulocyte lysate, luciferase refolding luminescence, 3 h; AID 1789; 0.91% of 290,000 active;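 active = inhibition above the screen-wide mean plus 3 SD, computed separately per campaign, cut at about 16% in these data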;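 also: inhibitors lower the luminescence because luciferase stays unfolded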
HKDC1 inh – blocks human hexokinase HKDC1 activity | Q2TB90 | recombinant HKDC1, G6PDH/diaphorase resazurin coupled fluorescence | inhibition, % at 20 µM | 0.16% of 340,000 active;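 active = inhibition above about 35% when tested at 20 µM, limit read from the data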
Target sequence (Q2TB90 whole entry, looked up): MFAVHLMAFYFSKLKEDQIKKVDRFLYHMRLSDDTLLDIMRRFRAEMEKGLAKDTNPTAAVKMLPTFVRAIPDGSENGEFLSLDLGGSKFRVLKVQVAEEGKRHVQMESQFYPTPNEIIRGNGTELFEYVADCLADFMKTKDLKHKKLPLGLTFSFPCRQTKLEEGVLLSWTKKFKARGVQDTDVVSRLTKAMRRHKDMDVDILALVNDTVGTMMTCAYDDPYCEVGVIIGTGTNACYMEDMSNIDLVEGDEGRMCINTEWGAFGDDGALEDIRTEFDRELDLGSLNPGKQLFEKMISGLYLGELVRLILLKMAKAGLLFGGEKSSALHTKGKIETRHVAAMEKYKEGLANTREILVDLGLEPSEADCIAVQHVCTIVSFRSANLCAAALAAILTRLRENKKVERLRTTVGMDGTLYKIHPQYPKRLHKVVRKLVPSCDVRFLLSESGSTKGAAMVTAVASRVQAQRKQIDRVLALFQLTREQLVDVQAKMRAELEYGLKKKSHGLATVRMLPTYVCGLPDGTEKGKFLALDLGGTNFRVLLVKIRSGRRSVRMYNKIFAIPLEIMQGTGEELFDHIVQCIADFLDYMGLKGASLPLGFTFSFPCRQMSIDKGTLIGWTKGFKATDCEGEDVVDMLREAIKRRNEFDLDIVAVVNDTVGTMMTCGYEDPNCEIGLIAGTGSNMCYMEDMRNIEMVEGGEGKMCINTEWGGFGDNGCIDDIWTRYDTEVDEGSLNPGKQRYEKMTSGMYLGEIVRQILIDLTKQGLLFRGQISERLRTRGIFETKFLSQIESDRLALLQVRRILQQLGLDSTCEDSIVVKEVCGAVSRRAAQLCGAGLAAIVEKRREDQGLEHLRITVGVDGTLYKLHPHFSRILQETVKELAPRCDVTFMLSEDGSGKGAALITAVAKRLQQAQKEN
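Test system: recombinant HKDC1 (HK5) hexokinase enzyme, produced in-house / Doses: 20 µM test compound, 1% DMSO / Timing: 90 min, room temperature / Detection: G6PDH/diaphorase-coupled fluorescence, 1 mM NADP, 100 µM resazurin, 525/613 nm / Control set: DMSO wells with and without enzyme mix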
Of the large screens only hits and unclear results are named; the others gave an inactive call; ! = repeats disagree. Compounds with a hit are over-represented: about 3.1% of the library has one in this group of screens.

COc1cccc(NC(=O)c2ccncc2)c1	none
CCOC(=O)Cc1cc(=O)c2cc(C)ccc2[nH]1	HSF1 inh -67.8 (no result: Hsp70 activator)
O=C(/C=C/c1cc([N+](=O)[O-])ccc1OC(F)F)Nc1cccc([N+](=O)[O-])c1	HSF1 inh -73 (no result: Hsp70 activator)
CCCCC(=O)NC(c1ccc(Cl)cc1)c1ccc2cccnc2c1O (configuration not stated)	none (no result: Hsp70 activator, TbHK1 inh)
O=C(CS(=O)(=O)c1ccccc1)c1cc2cc(F)ccc2oc1=O	HSF1 activator 325.4 (no result: Hsp70 activator, TbHK1 inh)
Cc1ccc(/C(O)=C2\C(=O)C(=O)N(C)C2c2ccc(F)cc2)cc1 (configuration not stated)	none (no result: Hsp70 activator, TbHK1 inh)
Cc1ccc2nc(NC(=O)c3ccc(OCC4CCCO4)cc3)sc2c1 (configuration not stated)	HSF1 activator 57
CC(=O)c1ccc(OCc2cc(C(=O)N(C)C(C)c3ccon3)no2)cc1 (configuration not stated)	none (no result: Hsp70 activator, TbHK1 inh)
Cc1[nH]n(-c2ccccc2)c(=O)c1Sc1ccc(Cl)cc1	none
O=C(CSc1nnc(-c2ccccc2)c(-c2ccccc2)n1)N1CCc2ccccc21	HSF1 activator 130
COc1ccc2c(c1)CC/C(=C/c1cc(OC)c(OC)c(OC)c1)C2=O	none
COCC(=O)N1CCC(Oc2ccc(C(=O)NC(C)c3nc(C)sc3C)cc2)CC1 (configuration not stated)	none (no result: Hsp70 activator, TbHK1 inh)
CCOC(=O)c1c(-c2ccc(C)o2)csc1NC(=O)COC(=O)c1ccc(NC(N)=O)cc1	HSF1 activator 74.3
CCCOC(=O)c1ccc(NC(=O)c2ccoc2C)cc1	HSF1 activator 56.2
Cc1cc2nc(-c3ccccc3O)[nH]c2cc1C	none (no result: Hsp70 activator, HSF1 activator, TbHK1 inh, HSF1 inh, HSP90 refold inh)
CCN(CC(=O)Nc1c(F)cccc1F)C(=O)C1CCN(c2ncnc3sc(C)c(C)c23)CC1	none (no result: Hsp70 activator, TbHK1 inh, HSP90 refold inh)
CCOc1ccc2nc(NC(=O)c3ccoc3C)sc2c1	HSP90 refold inh 28
COc1ccc(CC(=O)Nc2ccc(-c3csc(C)n3)cc2)cc1	none
COC(=O)c1sccc1NC(=O)Nc1cccc(F)c1	HSF1 activator 77.1
COc1ccc2c(CC(=O)N3CCc4ccccc43)coc2c1	HSF1 activator 104
CC[C@]1(C(=O)OC)[C@H]2C(=O)N(C)C(=O)[C@H]2[C@H]2CN=C(SC)N21	none (no result: Hsp70 activator, HSF1 activator, TbHK1 inh, HSF1 inh, HSP90 refold inh)
O=C(NCc1ccccn1)Nc1cccc(Cl)c1	HSF1 activator 55.6
Cc1cc(C(=O)CSc2nnc(-c3ccc(F)cc3)o2)c(C)n1CC1COc2ccccc2O1 (configuration not stated)	none
CC(Sc1nnc2ccccn12)C(=O)Nc1ccc(Cl)cn1 (configuration not stated)	none
COc1ccc(NC(=O)c2cc([N+](=O)[O-])ccc2N2CCCC2)cc1S(N)(=O)=O	none (no result: Hsp70 activator, HSF1 activator, TbHK1 inh, HSF1 inh, HSP90 refold inh)
CN(C(=O)OC(C)(C)C)c1ccc(-c2nc3ccccc3s2)cc1	HSF1 inh -93 (no result: Hsp70 activator, TbHK1 inh, HSP90 refold inh)
COc1ccccc1-c1cc(C(F)(F)F)nc(S(C)(=O)=O)n1	HSF1 activator 256.3
Clc1ccc(CON/C=N/c2ncnc3sccc23)cc1	HSP90 refold inh 17
CCCCCSc1nc(C)c(CC(=O)O)c(=O)[nH]1	HSF1 inh -92
Cc1csc(NC(=O)Cc2c[nH]c3ccccc23)n1	HSF1 activator 63.2
CC(OC(=O)/C=C/c1ccc2ccccc2n1)C(=O)NCc1ccccc1 (configuration not stated)	HSF1 activator 122 (no result: Hsp70 activator, TbHK1 inh, HSP90 refold inh)
Cc1cc(C(=O)COC(=O)CNC(=O)c2ccccc2)c(C)n1CC1CCCO1 (configuration not stated)	HSF1 inh -50.2
O=C(Nc1ccccc1F)C(=Cc1sc(N2CCOCC2)nc1-c1ccccc1)C(=O)Nc1ccccc1F	HSF1 activator 64
Cc1cc(C(=O)CSc2nnc(-c3ccccc3)o2)c(C)n1CC1COc2ccccc2O1 (configuration not stated)	HSP90 refold inh 16.5
Cc1c(F)cccc1NS(=O)(=O)c1ccc(N2CCCC2=O)cc1	none (no result: Hsp70 activator, HSF1 activator, TbHK1 inh, HSF1 inh, HSP90 refold inh)
COC(=O)c1sccc1NC(=O)/C=C/c1ccc(Cl)cc1	HSF1 activator 75.7
CSc1cccc(NC(=O)c2sc3nc4n(c(=O)c3c2C)CCC4)c1	HSF1 activator 64 (no result: Hsp70 activator, TbHK1 inh)
CCSc1nnc([C@H](Cc2c[nH]c3ccccc23)NC(=O)OC(C)(C)C)o1	HSF1 activator 59.0
CC[C@]12c3[nH]c4ccccc4c3CCN1C(=O)C(CC(=O)NCCCN(C)C)C[C@@H]2C(=O)N1CCN(C(=O)c2ccco2)CC1 (some centres not stated)	none (no result: Hsp70 activator, HSF1 activator, TbHK1 inh, HSF1 inh, HSP90 refold inh)
CC1CCCN(C(=O)c2ccc(-c3ccccc3Cl)o2)C1 (configuration not stated)	HSF1 activator 58 (no result: Hsp70 activator, TbHK1 inh, HSP90 refold inh)
OCc1ccc(N=Nc2ccccc2)cc1	none (no result: Hsp70 activator, TbHK1 inh, HSP90 refold inh)
COC(=O)c1sccc1NC(=O)Nc1ccc(F)cc1	HSF1 activator 70.0 (no result: Hsp70 activator, TbHK1 inh)
C=CCNC(=O)c1ccc2nc(Cc3ccc(OC)cc3)oc2c1	HSF1 activator 77.8 (no result: Hsp70 activator, TbHK1 inh)
CC(C)c1ccc(N(CC(=O)N2CCN(Cc3ccccc3)CC2)S(C)(=O)=O)cc1	none (no result: Hsp70 activator, TbHK1 inh)
CC1(C)CC(=O)C2=C(C1)OC(N)=C(C#N)C2C#Cc1ccccc1 (configuration not stated)	HSF1 activator 77.7
CCN(CC)S(=O)(=O)c1cc([N+](=O)[O-])ccc1NNC(=O)Nc1ccccc1OC	HSF1 activator 71.0
COc1ccc(C(=O)CSc2nccn2C)c(OC)c1	none (no result: Hsp70 activator, TbHK1 inh)
CCN(CC(=O)NCc1cccs1)C(=O)c1cccc(S(=O)(=O)N2CC(C)OC(C)C2)c1 (configuration not stated)	none (no result: Hsp70 activator, HSF1 activator, TbHK1 inh, HSF1 inh, HSP90 refold inh)
CC(=O)c1cccc(NC(=O)CN2C(=S)NC(C)(C)CC2C)c1 (configuration not stated)	HSF1 inh -62
CCc1ccc(NS(=O)(=O)c2c(C(=O)N3CCCCCC3)c(C)n(C)c2C)cc1	none (no result: Hsp70 activator, TbHK1 inh)
O=C(NC1C(=O)NNC1c1ccccc1)c1ccccc1 (configuration not stated)	HSF1 activator 168
Cc1cc(NC(=O)NC(=O)c2ccccc2)no1	none (no result: Hsp70 activator, TbHK1 inh)
COC(=O)Cc1[nH]n(-c2nc3ccccc3s2)c(=O)c1C(C)=Nc1ccc(C)cc1	none
S=C(Nc1ccc(Cl)cc1)c1nc2ccccc2s1	none
O=C(O)c1ccc(-n2c(O)c(C=C3N=c4ccccc4=N3)sc2=S)cc1	none (no result: Hsp70 activator)
C(=N\c1ncnc2sccc12)/NOCc1ccccc1	none
CC(C)(C)OC(=O)N1CCC(NC(=O)c2ncn(Cc3ccccc3)c2C(=O)NC2CCN(C(=O)OC(C)(C)C)CC2)CC1	none (no result: Hsp70 activator, HSF1 activator, TbHK1 inh, HSF1 inh, HSP90 refold inh)
Cc1cc(C)n2nc(-c3ccc(Br)cc3)cc2n1	HSF1 activator 52 (no result: Hsp70 activator, TbHK1 inh)
O=C(NCCCCc1ccccc1)c1cccc(NC(=O)C2CC2)c1	none (no result: Hsp70 activator, HSF1 activator, TbHK1 inh, HSF1 inh, HSP90 refold inh)
Cc1ccc(-c2cc(C(F)(F)F)c(C#N)c(SCC(=O)O)n2)cc1	HSF1 activator 57.6
